Screens from PubChem BioAssay.
A selection: hits, their analogues and other compounds. The true share with any hit is near 0.99%.
Dyrk1A ADPGlo – Dyrk1A (rat) kinase inhibition | ADP-Glo luminescence, NFATc1 peptide | actives 0.43% (n = 310,000) | AID 504441 | inhibition, % at 12.5 µM; in the data active means inhibition above about 50%;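 further: plate controls were vehicle with enzyme for no effect and no enzyme for full effect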
Arrestin-AP2 inh – human beta-arrestin and AP2 interaction inhibition. FITC-arrestin peptide / GST-AP2 beads, flow cytometry; AP2 beta2 appendage carries R879A mutation. inhibition, % at 10 µM. actives 0.31% (n = 340,000). AID 504490;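 active means inhibition above a set limit, near 3 SD of compounds lacking own fluorescence, cut at about 54% in these data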;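 further: plate controls were DMSO wells for no effect and 5 µM unlabelled arrestin peptide for full effect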
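test system = AP2 appendage R879A on GSH beads | buffer or medium = PBS plus Tween 20 (0.05%) and BSA (0.1%) | incubation = 12 min plus 1 h, RT | detection = bead flow cytometry, FITC channel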
GSK3beta inhib – inhibitors of human GSK3beta kinase. P49841. GST-GSK3beta kinase, ADP-Glo luminescence, 60 min; active compounds read low. activity score (negative = inhibition), % at 10 µM. actives 0.038% (n = 300,000). AID 2097;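 active means more than half of replicate wells score below -50%, meaning over 50% inhibition versus plate controls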;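 further: 0% = median DMSO wells and -100% = median GW8510 positive control wells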
Target sequence (P49841 whole entry, looked up): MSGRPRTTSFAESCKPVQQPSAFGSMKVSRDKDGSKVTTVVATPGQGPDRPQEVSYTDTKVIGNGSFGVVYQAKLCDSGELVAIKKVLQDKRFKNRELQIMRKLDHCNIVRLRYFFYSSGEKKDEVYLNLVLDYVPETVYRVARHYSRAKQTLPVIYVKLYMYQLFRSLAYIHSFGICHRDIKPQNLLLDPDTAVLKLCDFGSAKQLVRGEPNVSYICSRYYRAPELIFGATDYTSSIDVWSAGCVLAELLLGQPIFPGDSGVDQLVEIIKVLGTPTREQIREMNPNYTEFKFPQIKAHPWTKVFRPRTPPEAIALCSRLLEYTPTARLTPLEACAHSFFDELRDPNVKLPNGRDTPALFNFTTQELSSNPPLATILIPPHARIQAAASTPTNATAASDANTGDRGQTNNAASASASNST
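test system = GST-tagged human GSK3beta kinase, cell-free | reagent = 25 µM ATP with peptide substrate | dosing = one dose of 10 µM per compound | schedule = 60 min reaction, RT | detection = luminescent ADP-Glo measurement of ADP formed | control set = DMSO neutral wells and GW8510 at 20 µM as positive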
STK33 kinase inh – human STK33 kinase inhibition | Q9BYT3 | purified STK33, MBP phosphorylation, ADP-Glo luminescence | inhibition, % at 10 µM | actives 0.073% (n = 320,000) | AID 2661;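 active means inhibition at or above 25%, using the most active replicate where run in duplicate; inactive means inhibition below 25%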
GSK3 alpha inh – human GSK-3 alpha kinase inhibition; actives 0.1% (n = 320,000); ADP-Glo luminescence, 60 min; inhibition, % at 10 µM; P49840;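 active means more than half of replicates show inhibition above 20%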;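 further: GST-tagged GSK-3 alpha with peptide substrate and 25 µM ATP; 0% = DMSO neutral wells and 100% = GW8510 positive control wells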
Rin1-Abl PPI inh – inhibitors of human Rin1-Abl protein interaction; TR-FRET Rin1/Abl binding, biochemical; inhibition, % at 7.35 µM; actives 0.4% (n = 360,000); AID 588664; in the data active means inhibition above about 5%, passing the limit was not always enough
Arr-AP2 CP1 – human beta-arrestin and AP2 interaction inhibition, cherry pick. shares compounds with Arrestin-AP2 inh. GST-AP2 beads, FITC arrestin peptide binding, flow cytometry; GST-fused beta2-adaptin appendage, R879A mutant. inhibition, % at 10 µM. actives 2% (n = 1,300). AID 504908;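 active means inhibition above a set limit, roughly 3 SD of non-fluorescent compound noise, cut at about 38% in these data; inactive means inhibition at or below that limit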;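 further: loss of bead fluorescence from 50 nM FITC arrestin peptide bound to appendage; 0% = negative control wells and 100% = excess unlabelled arrestin peptide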
GST GSH counter – GST-GSH bead binding interference, counter-screen. inhibition, % at 10 µM. actives 2% (n = 1,300). shares compounds with Arrestin-AP2 inh. GST-fluorescein binding to GSH beads, fluorescence;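 active means inhibition above 50%, about 3 SD of the inhibition seen with non-fluorescent compounds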;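 further: fluorescein maleimide labelled GST captured on 4 micron glutathione beads; higher means more loss of bead fluorescence from quenching or blocked binding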
Numbers without * were called inactive; . = not tested or not shown.

SMILES | Dyrk1A ADPGlo | Arrestin-AP2 inh | GSK3beta inhib | STK33 kinase inh | GSK3 alpha inh | Rin1-Abl PPI inh | Arr-AP2 CP1 | GST GSH counter
S=C(NCc1ccccc1)N1CCN(C(=S)NCc2ccccc2)CC1 | -4.9 | 2.5 | . | 0.2 | -2.7 | -1.8 | . | .
Cn1c(=O)[nH]c(=O)c2c1nc(N1CCNCC1)n2Cc1ccccc1Cl | . | -17.1 | -3.3 | 0.1 | -0.6 | 1.4 | . | .
COc1cc2c(cc1NC(=O)Nc1ccc(C)cc1)oc1ccccc12 | -6.1 | 12.4 | 1.7 | -0.9 | -1.4 | -1.2 | -7.5 | 9.3
O=C(Nc1ccc(Cl)cc1)Nc1cnccn1 | -1.6 | 9.6 | -2.3 | 0.1 | 1.7 | -2.7 | 16.2 | 4.8
CC(=O)Nc1cccc(-c2ccnc3c2CC(C(=O)NCc2ccncc2)O3)c1 (configuration not stated) | . | . | . | . | . | -2.5 | . | .
CCn1c(=O)n(CC)c2cc(N3CCCC3)c(NC(=O)c3ccc(C)c([N+](=O)[O-])c3)cc21 | -5.9 | 70.1* | 3.7 | 1.1 | 7.4 | 4.8 | -0.2 | -6.7
Nc1ccc(Nc2ccccc2)c(Cl)c1 | -2.4 | 70.5* | -0.3 | -1.4 | -0.3 | 3.2 | 0.8 | 7.8
CCC(=O)Nc1ccc(F)c(Cl)c1 | 7.4 | 3.2 | -0.3 | -0.2 | -0.6 | 3.5 | . | .
CCN1CCN(c2ccc(S(=O)(=O)N3CCCCC3)cc2NC(=O)c2cccc(Cl)c2)CC1 | 3.6 | 2.0 | 0.2 | 1.2 | -1.7 | -3.5 | . | .
COc1cc2c(cc1NC(=O)Nc1cccc(C)c1)oc1ccccc12 | 11.8 | 2.9 | -2.4 | -0.4 | -0.4 | 1.0 | 14.4 | 7.4
CN(C(=O)COC(=O)c1cc(-c2ccc(Cl)s2)nc2ccccc12)C1CCS(=O)(=O)C1 (configuration not stated) | -0.7 | 63.7* | -1.8 | -0.8 | -0.1 | 3.9 | 13.3 | -1.9
COc1ccc2nc(C)cc(N3CCN(S(=O)(=O)c4ccccc4F)CC3)c2c1 | . | 62.3* | . | 0.5 | 18.3 | -1.9 | -3.8 | -5.9
CC(OC(=O)C1CSC2(C)CCC(=O)N12)C(=O)Nc1ccc(F)cc1 (configuration not stated) | -1.5 | -2.9 | . | 4.1 | 4.1 | -2.4 | -11.8 | -8.9
N#CCCn1cc(/C=N/O)c(-c2ccccc2)n1 | 7.9 | 12.5 | . | -0.3 | 11.5 | 2.0 | . | .
COc1cc2c(cc1NC(=O)Nc1ccc(F)cc1)oc1ccccc12 | 4.9 | -2.5 | 1.6 | -1.8 | -0.2 | -3.1 | -11.4 | -7.1
COc1cc2c(cc1NC(=O)CSc1ccccc1)oc1ccccc12 | 5.7 | 0.5 | 3.3 | -1.2 | -2.2 | 1.9 | -7.9 | -4.3
COc1ccccc1C(=O)Nc1cccc2cccnc12 | 16.9 | -10.2 | . | 9.6 | 0.9 | -3.1 | . | .
c1ccc(Nc2nc(-c3ccccc3)nc3ccccc23)cc1 | 7.4 | 2.2 | 1.8 | -0.8 | 0.4 | -1.4 | . | .
CC(OC(=O)C1CSC2(C)CCC(=O)N12)C(=O)Nc1cccc(C#N)c1 (configuration not stated) | 12.1 | 1.2 | 0.9 | 1.4 | -0.9 | -1.2 | 1.0 | -4.9
Cc1ccc2[nH]c(=O)c(CN(CCCN3CCOCC3)C(=O)NC3CCCCC3)cc2c1 | 2.3 | -18.6 | 4.0 | 0.0 | 0.0 | -1.0 | -9.2 | -6.4
CCN(CC)S(=O)(=O)c1ccc(NC(=O)C2CC(=O)N(c3ccc4c(c3)OCCO4)C2)cc1 (configuration not stated) | -4.5 | 0.5 | . | . | . | 4.0 | . | .
COc1ccc(OCC(=O)Nc2cc3oc4ccccc4c3cc2OC)cc1 | 5.6 | 28.0 | -0.9 | -0.1 | -1.0 | 0.1 | 1.2 | 19.0
C=CCn1c(-c2ccc(OC)cc2)nc2ccccc21 | 7.2 | 97.9* | -4.1 | -0.8 | 0.2 | 5.8 | -12.0 | 2.0
NC(=O)c1cc(S(=O)(=O)N2CCN(c3ccc([N+](=O)[O-])cc3)CC2)cs1 | 1.9 | -2.8 | -2.0 | -0.1 | 1.7 | -2.6 | . | .
CN1CCN(C(=O)c2ccc3c(Cl)c4c(nc3c2)CCCC4)CC1 | -1.6 | 63.7* | 0.4 | -1.0 | 0.6 | 3.6 | -5.7 | -4.1
SMILES | Dyrk1A ADPGlo | Arrestin-AP2 inh | GSK3beta inhib | STK33 kinase inh | GSK3 alpha inh | Rin1-Abl PPI inh | Arr-AP2 CP1 | GST GSH counter
Cc1nc2ccc(NC(=O)c3ccco3)cc2nc1C | 4.7 | 39.4 | 1.6 | -1.9 | -1.9 | 5.4 | . | .
CC[N+](C)(C)CC/C=C1/c2ccccc2Sc2ccc(Cl)cc21 | . | -10.7 | -5.4 | -0.8 | -0.3 | 1.0 | . | .
O=c1cc(N/N=C/c2ccccc2)[nH]c(=O)[nH]1 | 5.1 | -15.7 | 1.9 | -0.6 | 3.7 | 0.2 | . | .
COc1cccc(CNc2nc3cc(-c4ccc(C(=O)N5CCN(C)CC5)cc4)sc3c(=O)n2C)c1 | . | . | . | . | . | -3.2 | . | .
CCn1c(=O)n(CC(=O)Nc2cccc(OC)c2)c(=O)c2ccccc21 | -3.4 | -0.3 | 5.1 | . | . | 2.3 | -2.5 | -5.9
CC(C)c1ccc(NC(=O)Nc2cnccn2)cc1 | -0.6 | -6.6 | -2.8 | -3.8 | 0.4 | -1.2 | -2.1 | -4.5
O=C(NC1CCCCC1)N(CCN1CCOCC1)Cc1cc2cc3c(cc2[nH]c1=O)OCCO3 | -8.3 | 0.7 | -0.8 | -0.2 | 0.6 | -1.5 | . | .
Cc1cc(C(=O)N2CCC2(C)C(=O)NCCC#N)nn1C (configuration not stated) | . | . | . | . | . | -2.9 | . | .
Cc1cc(C)cc(NC(=O)Nc2cnccn2)c1 | 8.7 | 7.8 | -0.1 | -1.2 | 0.0 | 0.9 | -7.2 | 0.3
CCCCNC(=O)C1(C)CCCCN1Cc1ccc2ccccc2c1 (configuration not stated) | . | . | . | . | . | -3.1 | . | .
COc1ccc(NC(=O)Nc2cnccn2)cc1OC | -5.4 | -8.5 | 0.6 | 0.5 | 5.4 | -1.0 | -2.9 | 7.8
O=C(Nc1ccc([N+](=O)[O-])cc1)Nc1cnccn1 | 14.0 | -8.0 | -2.4 | 0.7 | 2.1 | -1.3 | . | .
O=C(NCC1COc2ccccc2O1)c1ccc(NC(=O)C(c2ccccc2)c2ccccc2)cc1 (configuration not stated) | -45.6 | 99.1* | -4.9 | 1.4 | -4.6 | 1.5 | 35.3 | 5.4
COc1ccccc1-c1cccc([C@@H]2C[C@H]3[C@@H](CN2)CON3C)c1 | . | 11.3 | . | . | . | -1.0 | . | .
Cc1ccc2cc3cc(C(=O)NCCN4CCOCC4)oc3nc2c1 | -0.3 | -0.9 | 1.1 | -0.9 | -1.6 | -7.6 | . | .
COc1cc(-c2cc(=O)c3ccc(O)cc3o2)cc(OC)c1OC | . | . | . | . | . | -3.2 | . | .
COc1ccc(S(=O)(=O)N(C)C[C@H]2Oc3ccc(NS(=O)(=O)c4cn(C)cn4)cc3C(=O)N([C@H](C)CO)C[C@@H]2C)cc1 | -0.1 | 73.0* | . | . | . | -0.5 | 0.2 | -3.4
CCN(CC)S(=O)(=O)c1cccc(C(=O)N/N=C/c2cc(OC)c(O)c(OC)c2)c1 | -3.5 | 60.3* | 1.9 | 0.2 | 0.2 | -1.6 | -3.0 | 1.0
N#Cc1ccccc1OCC(=O)OCC(=O)NCc1ccc2c(c1)OCO2 | . | 54.9* | . | -0.6 | -2.5 | 0.4 | 4.8 | -5.1
O=C(O)c1ccc(Oc2ccc(S(=O)(=O)c3ccc(C(=O)O)c(C(=O)O)c3)cc2)cc1 | . | 6.6 | 0.7 | -2.6 | 0.3 | -1.5 | . | .
CCOc1ncccc1C(=O)OCC(=O)c1c(N)n(C)c(=O)n(C)c1=O | 4.1 | 4.7 | 1.5 | -0.6 | -1.6 | 0.7 | -8.1 | 0.1
